Each block holds one compound with its values, some of them ahead of it.
What was measured:
[1] = test system: Rattus norvegicus; assay: Compound tested for its effect on Nonconflict(VI) operant responding of rats at a dose of 30.0 mg/kg administered perorally.; type: functional; settings: route oral
Outline: (§1)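 Cook-Davidson conflict procedure in rats given oral doses. Rats lever-press for milk reward with shock (conflict, FR) and without shock (nonconflict, VI). Value is % change in response rate, with significance set at P < 0.05. The minimally effective oral dose is taken as the dose raising conflict responding or lowering VI responding.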

[2] = test system: Rattus norvegicus; assay: Minimal effective oral dose to cause increase in conflict response in rats after po administration.; type: functional; outline: as §1
[3] = test system: Rattus norvegicus; assay: Compound tested for its effect on conflict(FR) operant responding of rats at a dose of 30.0 mg/kg administered perorally.; type: functional; settings: route oral; outline: as §1
[4] = target: GABA-A receptor; anion channel (Rattus norvegicus) (UniProt O09028+P15431+P18506+P18508+P19969+P20236+P23574+P23576+P28471+P28473+P30191+P62813+P63079+P63138+Q91ZM7+Q9ES14); assay: GABA ratio measured by the IC50 in the absence of GABA compared to the IC50 in the presence of GABA in rats.
Outline: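 Modified [3H]flunitrazepam binding in rat forebrain, with IC50 measured with and without GABA. Ratio = IC50 without GABA divided by IC50 with GABA.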

[5] = test system: Rattus norvegicus; assay: Compound tested for its effect on Nonconflict(VI) operant responding of rats at a dose of 10.0 mg/kg administered perorally.; type: functional; settings: route oral; outline: as §1
[6] = species: Rattus norvegicus; assay: Anxiolytic response measured by antagonism of pentylenetetrazole discriminative stimuli in rats.; type: functional
Outline: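 Rats trained to discriminate a subconvulsant dose of pentylenetetrazole (PTZ) from vehicle. Test compound given 30 min before the PTZ dose. Antagonism of the PTZ stimulus is scored as the anxiolytic response. ED50 values by probit analysis, with 95% confidence limits.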

[7] = test system: Rattus norvegicus; assay: Minimal effective oral dose to cause VI response decrement in rats.; type: functional; outline: as §1
[8] = target: GABA-A receptor; anion channel; assay: Displacement of [3H]flunitrazepam (FNZ) from GABA-A benzodiazepine receptor in rat forebrain
[9] = test system: Rattus norvegicus; assay: Compound tested for its effect on conflict(FR) operant responding of rats at a dose of 10.0 mg/kg administered perorally.; type: functional; settings: route oral; outline: as §1
[10] = test system: Rattus norvegicus; assay: Anxiolytic response at 30 mg/Kg measured by antagonism of pentylenetetrazole discriminative stimuli in rats.; type: functional
[11] = test system: Rattus norvegicus; assay: Compound tested for its effect on conflict (FR) operant responding of rats at a dose of 30.0 mg/Kg administered perorally.; type: functional; outline: as §1
[12] = test system: Rattus norvegicus; assay: Compound tested for its effect on Nonconflict (VI) operant responding of rats at a dose of 30.0 mg/Kg administered perorally.; type: functional; outline: as §1
[13] = test system: Rattus norvegicus; assay: Compound tested for its effect on conflict (FR) operant responding of rats at a dose of 3.0 mg/Kg administered perorally.; type: functional; outline: as §1
[14] = test system: Rattus norvegicus; assay: Compound tested for its effect on Nonconflict (VI) operant responding of rats at a dose of 3.0 mg/Kg administered perorally.; type: functional; outline: as §1
[15] = test system: Rattus norvegicus; assay: Compound tested for its effect on conflict (FR) operant responding of rats at a dose of 10.0 mg/Kg administered perorally.; type: functional; outline: as §1
[16] = test system: Rattus norvegicus; assay: Compound tested for its effect on Nonconflict (VI) operant responding of rats at a dose of 10.0 mg/Kg administered perorally.; type: functional; outline: as §1
[17] = test system: Rattus norvegicus; assay: Anxiolytic response at 10 mg/Kg measured by antagonism of pentylenetetrazole discriminative stimuli in rats.; type: functional
[18] = test system: Rattus norvegicus; assay: Interaction with ethanol in Rotarod performance at a dose of 1 mg/Kg in rats.; type: functional
Outline: (§2)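 Rotorod test of ethanol interaction in male Wistar (Crl:(WI)BR) rats, 130–160 g. Vehicle or test compound (0, 1, 3, 10 mg/kg) given orally 30 min before ethanol. Graded ethanol doses given ip 30 min before rotorod testing. Ethanol ED50 reported with confidence limits, P < 0.05.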

[19] = test system: Rattus norvegicus; assay: Minimal effective oral dose to cause ethanol interaction in rats.; type: functional; outline: as §2
[20] = test system: Rattus norvegicus; assay: Compound tested for its effect on Nonconflict (VI) operant responding of rats at a dose of 1.0 mg/Kg administered perorally.; type: functional; outline: as §1
[21] = test system: Rattus norvegicus; assay: Compound tested for its effect on conflict (FR) operant responding of rats at a dose of 1.0 mg/Kg administered perorally.; type: functional; outline: as §1
[22] = test system: Rattus norvegicus; assay: Interaction with ethanol in Rotarod performance at a dose of 10 mg/Kg in rats.; type: functional; outline: as §2
[23] = test system: Rattus norvegicus; assay: Interaction with ethanol in Rotarod performance at a dose of 0 mg/Kg in rats.; type: functional; outline: as §2
[24] = test system: Rattus norvegicus; assay: Interaction with ethanol in Rotarod performance at a dose of 3 mg/Kg in rats.; type: functional; outline: as §2

GABA ratio [4]: 1.7 | IC50 [8]: 5.35 nM
Compound: Oc1nc2c(c3nc(-c4ccc(F)cc4)nn13)CN(Cc1ccccc1)CC2
Change in response rate [1]: -38% | MED [2]: 30 mg/kg | Change in response rate [3]: 372% | Change in response rate [5]: -17% | ED50 [6]: 2.55 mg/kg | MED [7]: 30 mg/kg | Change in response rate [9]: 30%

IC50 [8]: > 100 nM
Compound: NC(Cc1ccccc1)C(=O)N1CCc2nc(O)n3nc(-c4ccccc4F)nc3c2C1 (stereo not given)

GABA ratio [4]: 1.65 | IC50 [8]: 7.6 nM
Compound: Oc1nc2c(c3nc(-c4ccc[nH]4)nn13)CN(Cc1ccccc1)CC2
ED50 [6]: 17.3 mg/kg

GABA ratio [4]: 1.06 | IC50 [8]: 27 nM
Compound: COC(=O)CN1CCc2nc(O)n3nc(-c4ccccc4F)nc3c2C1
inhibition in vivo at 30 mg/kg [10]: 12%

IC50 [8]: 4.7 nM
Compound: Oc1nc2c(c3nc(-c4ccccc4F)nn13)CCC2

IC50 [8]: 7.2 nM
Compound: Oc1nc2c(c3nc(-c4ccccc4F)nn13)CCCCC2
MED [2]: 10 mg/kg | Change in response rate [11]: 236% | Change in response rate [12]: 49% | Change in response rate [13]: 79% | Change in response rate [14]: 11% | ED50 [6]: 4.4 mg/kg | Change in response rate [15]: 232% | MED [7]: 10 mg/kg | Change in response rate [16]: 53%

GABA ratio [4]: 1.65 | IC50 [8]: 0.64 nM
Compound: Oc1nc2c(c3nc(-c4ccccc4F)nn13)CN(Cc1ccccn1)CC2
inhibition in vivo at 10 mg/kg [17]: 50%

IC50 [8]: 50 nM
Compound: O=C(c1ccccc1)N1CCc2nc(O)n3nc(-c4ccccc4F)nc3c2C1

IC50 [8]: 150 nM
Compound: CCN1CCc2nc(O)n3nc(-c4ccccc4F)nc3c2C1

GABA ratio [4]: 1.14 | IC50 [8]: 1.89 nM
Compound: Oc1nc2c(c3nc(-c4ccccc4F)nn13)CN(Cc1ccncc1)CC2

GABA ratio [4]: 0.74 | IC50 [8]: 67 nM
Compound: NC(=O)N1CCc2nc(O)n3nc(-c4ccccc4F)nc3c2C1

IC50 [8]: 28 nM
Compound: Oc1nc2c(c3nc(-c4ccccc4F)nn13)CN(CCc1ccccc1)CC2

GABA ratio [4]: 1.4 | IC50 [8]: 2.19 nM
Compound: Oc1nc2c(c3nc(-c4ccccc4)nn13)CN(Cc1ccccc1)CC2
ED50 [18]: 984 mg/kg | MED [19]: 1 mg/kg | MED [2]: 3 mg/kg | Change in response rate [20]: 0% | Change in response rate [21]: 35% | ED50 [22]: 563 mg/kg | ED50 [23]: 1320 mg/kg | Change in response rate [13]: 167% | Change in response rate [14]: -4% | ED50 [6]: 2.6 mg/kg | Change in response rate [15]: 367% | ED50 [24]: 832 mg/kg | Change in response rate [16]: 12%

IC50 [8]: > 1000 nM
Compound: CC1c2nc(O)n3nc(-c4ccccc4F)nc3c2CN1Cc1ccccc1 (stereo not given)

IC50 [8]: 442 nM
Compound: Oc1nc2c(c3nc(-c4ccccc4F)nn13)CNCC2

IC50 [8]: 140 nM
Compound: O=C(Cc1ccccc1)N1CCc2nc(O)n3nc(-c4ccccc4F)nc3c2C1

Reference: ChEMBL document CHEMBL1125833, “Anxiolytic properties of certain annelated [1,2,4]triazolo[1,5-c]pyrimidin-5(6H)-ones” (J Med Chem, 1991)
